Experimental data collected from several papers.
Target: Sodium-dependent dopamine transporter (SLC6A3, Homo sapiens, UniProt Q01959)

SMILES	observed	action	method	measurement	result
Fc1ccccc1C(Cc1ccccc1)N1CCCC1 (stereo not shown)	ligand displacement	–	radioligand	Ki	327 nM
CN[C@]1(c2ccccc2Cl)CCCCC1=O	ligand displacement	–	radioligand	IC50	> 100000 nM
CNC(C)(C)C(=O)c1ccccc1	calcium signal	agonist	fluorescence	EC50	590 nM
C[C@@H](CN1CCC(Cc2ccccc2)CC1)[C@@H](O)c1ccc(O)cc1 (relative stereo)	ligand displacement	–	radioligand	Ki	6000 nM
NCCc1ccc(Oc2ccc(O)cc2)c(I)c1	ligand displacement	–	radioligand	IC50	800 nM
CNc1nc2cc(OCCCCN3CCN(c4cccc(Cl)c4Cl)CC3)ccc2s1	ligand displacement	–	radioligand	Ki	2800 nM
CC(NCc1ccccc1)C(=O)c1ccc2c(c1)OCO2 (stereo not shown)	ligand displacement	–	radioligand	Ki	< 100 nM
CN[C@@H](C)C(=O)c1ccccc1	calcium signal	agonist	fluorescence	EC50	240 nM
CN1[C@H]2CC[C@@H]1[C@@H](c1cc(-c3ccccc3)no1)[C@H](OC(c1ccc(F)cc1)c1ccc(F)cc1)C2	ligand displacement	–	radioligand	Ki	28 nM
CCC[C@@H](C(=O)c1ccc(C)cc1)N1CCCC1	transporter uptake	inhibitor	radiometric	IC50	6.2 nM
